This note sets out measurements from ChEMBL document CHEMBL1828595, “A facile four-component sequential protocol in the expedient synthesis of novel 2-aryl-5-methyl-2,3-dihydro-1H-3-pyrazolones in water and their antitubercular evaluation” (2011).

Molecules are shown by their SMILES. In brackets after ≈: the same amount, converted by molar mass.

What all share (type): functional
Test [1] concerns Mycobacterium tuberculosis. In words: Antitubercular activity against Mycobacterium tuberculosis H37Rv by agar dilution method. The method, boiled down:
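M. tuberculosis H37Rv on Middlebrook 7H11 agar with OADC, agar dilution per NCCLS-type MIC method, pH 7.4. MIC taken as the lowest concentration inhibiting 99% of bacterial growth, determined in duplicate.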
In general terms: In agar dilution, organisms are placed on agar that contains the substance at set levels.

The test system of test [2] is Mycobacterium tuberculosis. In words: Ratio of MIC for ciprofloxacin to compound for Mycobacterium tuberculosis H37Rv by agar dilution method. Summed up: (§1)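 Ratio of reference-drug MIC to test-compound MIC. Both MICs were measured against M. tuberculosis H37Rv by agar dilution on OADC-supplemented Middlebrook 7H11 at pH 7.4, with 99% growth inhibition as endpoint, in duplicate.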

For test [3], the system named is Mycobacterium tuberculosis. In words: Ratio of MIC for ethambutol to compound for Mycobacterium tuberculosis H37Rv by agar dilution method. Summed up:
as §1

Take `NNC(=O)c1ccncc1` [ISONIAZID]: in test [1], inhibition of growth (MIC) required 0.4 µM (≈ 0.0549 µg/mL).
In test [1], `Cc1ccc(C(c2c(C)[nH]n(-c3ccc(F)cc3)c2=O)c2c(O)ccc3ccccc23)cc1` (stereo not given) gave a minimal inhibitory concentration (MIC) of 14.2 µM (≈ 6.23 µg/mL).
In test [1], `Cc1[nH]n(-c2ccccc2)c(=O)c1C(c1ccc(Cl)cc1)c1c(O)ccc2ccccc12` (stereo not given) returned an MIC of 14.1 µM (≈ 6.22 µg/mL).
As to `CO[C@H]1/C=C/O[C@@]2(C)Oc3c(C)c(O)c4c(O)c(c(/C=N/N5CCN(C)CC5)c(O)c4c3C2=O)NC(=O)/C(C)=C\C=C\[C@H](C)[C@H](O)[C@@H](C)[C@@H](O)[C@@H](C)[C@H](OC(C)=O)[C@@H]1C` [RIFAMPIN], the MIC in test [1] was determined as 0.1 µM (≈ 0.0823 µg/mL).
As for `Cc1[nH]n(-c2ccc(F)cc2)c(=O)c1C(c1ccc(F)cc1)c1c(O)ccc2ccccc12` (stereo not given), it took 7.1 µM (≈ 3.14 µg/mL) to inhibit growth in test [1] (MIC).
`Cc1[nH]n(-c2ccc(F)cc2)c(=O)c1C(c1ccccc1)c1c(O)ccc2ccccc12` (stereo not given) gave an MIC in test [1] of 14.7 µM (≈ 6.24 µg/mL).
The same measure, in the same setting: the figure for `Cc1[nH]n(-c2ccc(Cl)cc2)c(=O)c1C(c1ccc(Cl)cc1)c1c(O)ccc2ccccc12` (stereo not given) is 6.6 µM (≈ 3.14 µg/mL); for `Cc1[nH]n(-c2ccc(F)cc2)c(=O)c1C(c1ccc(Cl)cc1)c1c(O)ccc2ccccc12` (stereo not given) it is 3.4 µM (≈ 1.56 µg/mL).
`Cc1[nH]n(-c2ccccc2)c(=O)c1C(c1ccccc1[N+](=O)[O-])c1c(O)ccc2ccccc12` (stereo not given): in test [1], the minimal inhibitory concentration (MIC) came out at 13.8 µM (≈ 6.23 µg/mL).
`CC[C@@H](CO)NCCN[C@@H](CC)CO` [ETHAMBUTOL] showed an MIC in test [1] of 7.6 µM (≈ 1.55 µg/mL).
As to `Cc1[nH]n(-c2ccc(F)cc2)c(=O)c1C(c1ccc(Cl)cc1Cl)c1c(O)ccc2ccccc12` (stereo not given), in test [1], the minimal inhibitory concentration (MIC) stood at 1.6 µM (≈ 0.789 µg/mL). In addition, the Ratio in test [2] is given as 2.94; in test [3], 4.75.
As for `Cc1[nH]n(-c2ccccc2)c(=O)c1C(c1ccc(C(C)C)cc1)c1c(O)ccc2ccccc12` (stereo not given), inhibition of growth in test [1] (MIC) required 14 µM (≈ 6.28 µg/mL).
In test [1], `COc1ccc(C(c2c(C)[nH]n(-c3ccccc3)c2=O)c2c(O)ccc3ccccc23)cc1` (stereo not given) had a minimal inhibitory concentration (MIC) of 28.6 µM (≈ 12.5 µg/mL).
In test [1], `Cc1[nH]n(-c2ccccc2)c(=O)c1C(c1ccccc1)c1c(O)ccc2ccccc12` (stereo not given) showed an MIC of 30.8 µM (≈ 12.5 µg/mL).
The same measure, in the same setting: under `Cc1[nH]n(-c2ccccc2)c(=O)c1C(c1ccc([N+](=O)[O-])cc1)c1c(O)ccc2ccccc12` (stereo not given) stands 6.9 µM (≈ 3.12 µg/mL).
On to `Cc1[nH]n(-c2ccc(F)cc2)c(=O)c1C(c1ccc([N+](=O)[O-])cc1)c1c(O)ccc2ccccc12` (stereo not given), for which it took 3.3 µM (≈ 1.55 µg/mL) to inhibit growth in test [1] (MIC).
`Cc1ccc(C(c2c(C)[nH]n(-c3ccccc3)c2=O)c2c(O)ccc3ccccc23)cc1` (stereo not given) registered an MIC in test [1] of 29.7 µM (≈ 12.5 µg/mL).
`Cc1[nH]n(-c2ccc(F)cc2)c(=O)c1C(c1cccc([N+](=O)[O-])c1)c1c(O)ccc2ccccc12` (stereo not given) registered an MIC in test [1] of 6.7 µM (≈ 3.15 µg/mL).

One may read the MIC as the lowest concentration that inhibits growth of the organism.
